The source made the active and inactive calls. No cut-off for these calls is given here.
Key:
Aspergillus fumigatus = assay: Antimicrobial activity against Aspergillus fumigatus HIC 6094 after 48 to 72 hrs by two-fold broth dilution assay; type: functional
Trichophyton rubrum = assay: Antimicrobial activity against Trichophyton rubrum IFO 9185 after 48 to 72 hrs by two-fold broth dilution assay; type: functional
A549 = assay: Cytotoxicity against human A549 cells after 48 hrs by MTT assay; type: functional; details: A549, 48 h
Summary of the method: (§1)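 Values reported as LC50 (μM), with doxorubicin as the positive control; the rest of the method follows the cited literature protocol.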

Hepa-1c1c7 [1] = assay: Induction of quinone reductase in mouse Hepa-1c1c7 cells after 24 hrs by MTT assay; type: cell-based
Summary of the method: (§2)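 QR induction measured in murine Hepa 1c1c7 hepatoma cells. Test concentrations ranged 5−40 μM. Blank control was 0.1% DMSO, and β-NF at 2 μM served as the positive control. Induction is expressed as fold over the blank control.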

K562 = assay: Cytotoxicity against human K562 cells after 48 hrs by MTT assay; type: functional; details: K562, 48 h, read-out: LC50 (the source's name); summary of the method: as §1
Hepa-1c1c7 [2] = assay: Induction of quinone reductase in mouse Hepa-1c1c7 cells at 40 uM after 24 hrs by MTT assay relative to control; type: cell-based; summary of the method: as §2
Candida albicans = assay: Antimicrobial activity against Candida albicans ATCC 10231 after 48 to 72 hrs by two-fold broth dilution assay; type: functional
Micrococcus luteus = assay: Antimicrobial activity against Micrococcus luteus IFO 12708 after 24 hrs by two-fold broth dilution assay; type: functional; details: IFO 12708, 24 h
Escherichia coli = assay: Antimicrobial activity against Escherichia coli ATCC 35270 after 24 hrs by two-fold broth dilution assay; type: functional; details: ATCC 35270, 24 h
Salmonella typhimurium = assay: Antimicrobial activity against Salmonella typhimurium ATCC 14028 after 24 hrs by two-fold broth dilution assay; type: functional, Salmonella enterica subsp. enterica serovar Typhimurium; details: Salmonella enterica, ATCC 14028, 24 h
[3] = system: Trichophyton mentagrophytes; assay: Antimicrobial activity against Trichophyton mentagrophytes IFO 40996 after 48 to 72 hrs by two-fold broth dilution assay; type: functional
Bacillus spizizenii = assay: Antimicrobial activity against Bacillus subtilis ATCC 6633 after 24 hrs by two-fold broth dilution assay; type: functional; details: ATCC 6633, 24 h
Staphylococcus aureus = assay: Antimicrobial activity against Staphylococcus aureus ATCC 6538p after 24 hrs by two-fold broth dilution assay; type: functional
Proteus vulgaris = assay: Antimicrobial activity against Proteus vulgaris ATCC 3851 after 24 hrs by two-fold broth dilution assay; type: functional; details: ATCC 3851, 24 h
Hepa-1c1c7 [4] = assay: Induction of quinone reductase in mouse Hepa-1c1c7 cells at 2 uM after 24 hrs by MTT assay relative to control; type: cell-based
[5] = read-out: LC50 (the source's name)

Row | Compound | MIC (Aspergillus fumigatus) | MIC (Trichophyton rubrum) | CC50 (A549; [5]) | Activity (Hepa-1c1c7 [1]) | CC50 (K562) | Ratio (Hepa-1c1c7 [2]) | MIC (Candida albicans) | MIC (Micrococcus luteus) | MIC (Escherichia coli) | MIC (Salmonella typhimurium) | MIC [3] | MIC (Bacillus spizizenii) | MIC (Staphylococcus aureus) | MIC (Proteus vulgaris) | CC50 (A549; read-out: LD50 (the source's name)) | Activity (Hepa-1c1c7 [4]) | Activity (Hepa-1c1c7 [2])
1 | Cc1cc(=O)c2c(o1)O[C@@]1(C)[C@@H](CC[C@H]3C(C)(C)C(=O)CC[C@@]31C)C2 | > 100 µg/mL | > 100 µg/mL | 17 µM | Dose-dependent effect | 50 µM | 1.9 | > 100 µg/mL | > 100 µg/mL | > 100 µg/mL | > 100 µg/mL | > 100 µg/mL | > 100 µg/mL | > 100 µg/mL | > 100 µg/mL |  |  | 
2 | COc1cccc2c1C(=O)c1c(O)c3c(c(O)c1C2=O)C[C@@](O)(C(=O)CO)C[C@@H]3O[C@H]1C[C@H](N)[C@H](O)[C@H](C)O1 [DOXORUBICIN] |  |  |  |  | 0.99 µM |  |  |  |  |  |  |  |  |  | 1.2 µM |  | 
3 | O=c1cc(-c2ccccc2)oc2ccc3ccccc3c12 |  |  |  |  |  |  |  |  |  |  |  |  |  |  |  | Active | 
4 | Cc1cc(=O)c2c(o1)O[C@@]1(C)[C@@H](CC[C@H]3C(C)(C)[C@@H](O)CC[C@@]31C)C2 | > 100 µg/mL | > 100 µg/mL | 15 µM |  | 28 µM |  | > 100 µg/mL | > 100 µg/mL | > 100 µg/mL | > 100 µg/mL | > 100 µg/mL | > 100 µg/mL | > 100 µg/mL | > 100 µg/mL |  |  | inactive
